Laboratory results from ChEMBL document CHEMBL1671683, “Activity of linezolid in an in vitro pharmacokinetic-pharmacodynamic model using different dosages and Staphylococcus aureus and Enterococcus faecalis strains with and without a hypermutator phenotype” (Antimicrob Agents Chemother, 2010).

Columns and labels:
Staphylococcus aureus [1] = experiment: Bactericidal activity against 12.5 hrs peripheral compartment culture samples of Staphylococcus aureus RN4220 MutS2 in two-compartment pharmacokinetic/pharmacodynamic model assessed as effect on bacterial count at 600 mg, bid administered as 0.5 hr infusion; type: functional
Procedure, shortened: (§1)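 An 18-h culture concentrated 50-fold was injected into the peripheral compartment 3 h pre-sampling (~10^8 CFU/ml E. faecalis, 10^9 S. aureus). Counts came from dilution plating (detection limit 2–3 log10 CFU/ml), expressed as Δlog CFU/ml from treatment start. Run in duplicate.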

Enterococcus faecalis [2] = experiment: Bactericidal activity against 14 hrs peripheral compartment culture samples of Enterococcus faecalis ATCC 29212 in two-compartment pharmacokinetic/pharmacodynamic model assessed as effect on bacterial count at 200 mg, bid administered as 0.5 hr infusion; type: functional; procedure, shortened: as §1
Enterococcus faecalis [3] = experiment: Bactericidal activity against 14 hrs peripheral compartment culture samples of Enterococcus faecalis ATCC 29212 in two-compartment pharmacokinetic/pharmacodynamic model assessed as effect on bacterial count at 600 mg, bid administered as 0.5 hr infusion; type: functional; procedure, shortened: as §1
Enterococcus faecalis [4] = experiment: Bactericidal activity against 12 hrs peripheral compartment culture samples of Enterococcus faecalis Ef1497 in two-compartment pharmacokinetic/pharmacodynamic model assessed as effect on bacterial count at 600 mg, bid administered as 0.5 hr infusion; type: functional
Procedure, shortened: (§2)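 Two-compartment hollow-fibre model in cation-adjusted, protein-free MH broth, 37°C. Linezolid given as simulated 0.5-h infusion twice daily. Inoculum grown 18 h, concentrated 50-fold and placed in the peripheral compartment 3 h before t0. Peripheral samples at set times counted by dilution plating. First 10-fold dilution not plated, limiting detection to 2–3 log10 CFU/ml. Δlog CFU/ml taken from t0 count. Duplicates.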

Enterococcus faecalis [5] = experiment: Bactericidal activity against 12.5 hrs peripheral compartment culture samples of Enterococcus faecalis Ef1497 in two-compartment pharmacokinetic/pharmacodynamic model assessed as effect on bacterial count at 600 mg, bid administered as 0.5 hr infusion; type: functional; procedure, shortened: as §1
Enterococcus faecalis [6] = experiment: Bactericidal activity against 24 hrs peripheral compartment culture samples of Enterococcus faecalis Ef1497 in two-compartment pharmacokinetic/pharmacodynamic model assessed as effect on bacterial count at 600 mg, bid administered as 0.5 hr infusion; type: functional; procedure, shortened: as §1
Enterococcus faecalis [7] = experiment: Bactericidal activity against 1 hr peripheral compartment culture samples of Enterococcus faecalis Ef1497 in two-compartment pharmacokinetic/pharmacodynamic model assessed as effect on bacterial count at 800 mg, bid administered as 0.5 hr infusion; type: functional; procedure, shortened: as §2
Enterococcus faecalis [8] = experiment: Bactericidal activity against 0.5 hrs peripheral compartment culture samples of Enterococcus faecalis Ef1497 MutM3 in two-compartment pharmacokinetic/pharmacodynamic model assessed as effect on bacterial count at 200 mg, bid administered as 0.5 hr infusion; type: functional; procedure, shortened: as §2
Enterococcus faecalis [9] = experiment: Bactericidal activity against 2 hrs peripheral compartment culture samples of Enterococcus faecalis Ef1497 MutM3 in two-compartment pharmacokinetic/pharmacodynamic model assessed as effect on bacterial count at 200 mg, bid administered as 0.5 hr infusion; type: functional; procedure, shortened: as §1
Enterococcus faecalis [10] = experiment: Bactericidal activity against 13 hrs peripheral compartment culture samples of Enterococcus faecalis Ef1497 MutM3 in two-compartment pharmacokinetic/pharmacodynamic model assessed as effect on bacterial count at 600 mg, bid administered as 0.5 hr infusion; type: functional; procedure, shortened: as §1
Enterococcus faecalis [11] = experiment: Bactericidal activity against 14 hrs peripheral compartment culture samples of Enterococcus faecalis Ef1497 MutM3 in two-compartment pharmacokinetic/pharmacodynamic model assessed as effect on bacterial count at 600 mg, bid administered as 0.5 hr infusion; type: functional; procedure, shortened: as §1
Enterococcus faecalis [12] = experiment: Bactericidal activity against 24 hrs peripheral compartment culture samples of Enterococcus faecalis Ef1497 MutM3 in two-compartment pharmacokinetic/pharmacodynamic model assessed as effect on bacterial count at 600 mg, bid administered as 0.5 hr infusion; type: functional; procedure, shortened: as §1
Staphylococcus aureus [13] = experiment: Bactericidal activity against 0.5 hrs peripheral compartment culture samples of Staphylococcus aureus RN4220 in two-compartment pharmacokinetic/pharmacodynamic model assessed as effect on bacterial count at 600 mg, bid administered as 0.5 hr infusion; type: functional; procedure, shortened: as §2
Staphylococcus aureus [14] = experiment: Bactericidal activity against 12.5 hrs peripheral compartment culture samples of Staphylococcus aureus RN4220 in two-compartment pharmacokinetic/pharmacodynamic model assessed as effect on bacterial count at 600 mg, bid administered as 0.5 hr infusion; type: functional; procedure, shortened: as §1
Staphylococcus aureus [15] = experiment: Bactericidal activity against 48 hrs peripheral compartment culture samples of Staphylococcus aureus RN4220 in two-compartment pharmacokinetic/pharmacodynamic model assessed as effect on bacterial count at 600 mg, bid administered as 0.5 hr infusion; type: functional
Procedure, shortened: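 An 18-h culture was concentrated 50-fold by centrifugation and injected into the peripheral compartment 3 h before first sampling, giving about 10^9 CFU/ml exponential growth. Linezolid was simulated as a 0.5-h infusion every 12 h. Samples taken from 0 to 48 h were counted by dilution plating on MH agar; the first 10-fold dilution was not plated (detection limit 2–3 log10 CFU/ml). Effect was expressed as Δlog CFU/ml from treatment start. Run in duplicate.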

Enterococcus faecalis [16] = experiment: T>MIC in Enterococcus faecalis ATCC 29212 in two-compartment pharmacokinetic/pharmacodynamic model at 200 mg, bid administered as 0.5 hr infusion for 2 days; type: functional
Enterococcus faecalis [17] = experiment: T>MIC in Enterococcus faecalis ATCC 29212 in two-compartment pharmacokinetic/pharmacodynamic model at 600 mg, bid administered as 0.5 hr infusion for 2 days; type: functional
Enterococcus faecalis [18] = experiment: AUBC (0 to 24 hrs) in Enterococcus faecalis Ef1497 in two-compartment pharmacokinetic/pharmacodynamic model at 600 mg, bid administered as 0.5 hr infusion for 2 days; type: functional
Procedure, shortened: (§3)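 Hollow-fibre two-compartment model in cation-adjusted, protein-free MH broth at 37°C. Human total-plasma linezolid profile simulated as 0.5-h infusion every 12 h for 48 h. Concentrated 18-h culture injected into the peripheral compartment 3 h before first sample, giving about 10^8 (E. faecalis) or 10^9 (S. aureus) CFU/ml. Viable counts by dilution plating over 0–24 h. Area indices calculated versus growth control curve. Duplicate runs.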

Enterococcus faecalis [19] = experiment: AUBC (0 to 24 hrs) in Enterococcus faecalis Ef1497 MutM3 in two-compartment pharmacokinetic/pharmacodynamic model at 600 mg, bid administered as 0.5 hr infusion for 2 days; type: functional; procedure, shortened: as §3
Enterococcus faecalis [20] = experiment: ABBC (0 to 24 hrs) in Enterococcus faecalis Ef1497 in two-compartment pharmacokinetic/pharmacodynamic model at 600 mg, bid administered as 0.5 hr infusion for 2 days; type: functional; procedure, shortened: as §3
Enterococcus faecalis [21] = experiment: ABBC (0 to 24 hrs) in Enterococcus faecalis Ef1497 MutM3 in two-compartment pharmacokinetic/pharmacodynamic model at 200 mg, bid administered as 0.5 hr infusion for 2 days; type: functional; procedure, shortened: as §3
[22] = AUC in two-compartment pharmacokinetic/pharmacodynamic model at 200 mg, bid administered as 0.5 hr infusion over 24 hrs; type: ADME; parameters: dose 200 mg, time < 24 hr; conditions: in vivo, iv
[23] = Volume of distribution at steady state in two-compartment pharmacokinetic/pharmacodynamic model at 800 mg, bid administered as 0.5 hr infusion over 24 hrs; type: ADME, organism-based; conditions: iv, read-out: Vdss
in vitro = conditions: two-compartment pharmacokinetic/pharmacodynamic model, iv, 200 mg

SMILES: CC(=O)NC[C@H]1CN(c2ccc(N3CCOCC3)c(F)c2)C(=O)O1 [LINEZOLID]
- log10CFU/ml (Staphylococcus aureus [1]): -0.06
- log10CFU/ml (Enterococcus faecalis [2]): 0.55
- log10CFU/ml (Enterococcus faecalis [3]): 0.18
- log10CFU/ml (Enterococcus faecalis [4]): -0.12
- log10CFU/ml (Enterococcus faecalis [5]): -0.14
- log10CFU/ml (Enterococcus faecalis [6]): 0.35
- log10CFU/ml (Enterococcus faecalis [7]): -0.02
- log10CFU/ml (Enterococcus faecalis [8]): -0.009
- log10CFU/ml (Enterococcus faecalis [9]): 0.06
- log10CFU/ml (Enterococcus faecalis [10]): 0.25
- log10CFU/ml (Enterococcus faecalis [11]): 0.28
- log10CFU/ml (Enterococcus faecalis [12]): 0.44
- log10CFU/ml (Staphylococcus aureus [13]): -0.04
- log10CFU/ml (Staphylococcus aureus [14]): -0.26
- log10CFU/ml (Staphylococcus aureus [15]): 0.32
- fT>MIC (Enterococcus faecalis [16]): 8.08%
- fT>MIC (Enterococcus faecalis [17]): 69.1%
- AUBC (Enterococcus faecalis [18]): 215.6 log10CFU/ml.hr
- AUBC (Enterococcus faecalis [19]): 217.1 log10CFU/ml.hr
- ABBC (Enterococcus faecalis [20]): -1.49 log10CFU/ml.hr
- ABBC (Enterococcus faecalis [21]): 2.32 log10CFU/ml.hr
- AUC at 24 h [22]: 10100 ng·h/mL
- Vd [23]: 89.3 L
- half-life at 0.5 h (in vitro): 6.72 h
